According to PubChem BioAssay AID588420 (The Scripps Research Institute Molecular Screening Center, 2011):
Activity calls are given as the source filed them.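 How the source made its calls: active means IC50 at or below 1 µM; inactive means the rest.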

Biological target: Protein-arginine deiminase type-4 (Homo sapiens) (UniProt Q9UM07)
Test: recombinant human PAD4 inhibitors – biochemical, BAEE substrate, citrulline absorbance, 8-point 0-10 µM, late-stage follow-up (AID 588420)
Conditions: recombinant PAD4, BAEE citrulline colorimetric absorbance
In short: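 Signal: absorbance at 540 nm; material: recombinant PAD4 enzyme; reagent: 10 mM BAEE; times: 15 min compound preincubation, then 15 min substrate reaction, 37 °C; measure: IC50 from fitted dose-response; dosing: 8 doses, 0–10 µM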

Sequence of Protein-arginine deiminase type-4 (Homo sapiens) (Q9UM07 whole entry, looked up): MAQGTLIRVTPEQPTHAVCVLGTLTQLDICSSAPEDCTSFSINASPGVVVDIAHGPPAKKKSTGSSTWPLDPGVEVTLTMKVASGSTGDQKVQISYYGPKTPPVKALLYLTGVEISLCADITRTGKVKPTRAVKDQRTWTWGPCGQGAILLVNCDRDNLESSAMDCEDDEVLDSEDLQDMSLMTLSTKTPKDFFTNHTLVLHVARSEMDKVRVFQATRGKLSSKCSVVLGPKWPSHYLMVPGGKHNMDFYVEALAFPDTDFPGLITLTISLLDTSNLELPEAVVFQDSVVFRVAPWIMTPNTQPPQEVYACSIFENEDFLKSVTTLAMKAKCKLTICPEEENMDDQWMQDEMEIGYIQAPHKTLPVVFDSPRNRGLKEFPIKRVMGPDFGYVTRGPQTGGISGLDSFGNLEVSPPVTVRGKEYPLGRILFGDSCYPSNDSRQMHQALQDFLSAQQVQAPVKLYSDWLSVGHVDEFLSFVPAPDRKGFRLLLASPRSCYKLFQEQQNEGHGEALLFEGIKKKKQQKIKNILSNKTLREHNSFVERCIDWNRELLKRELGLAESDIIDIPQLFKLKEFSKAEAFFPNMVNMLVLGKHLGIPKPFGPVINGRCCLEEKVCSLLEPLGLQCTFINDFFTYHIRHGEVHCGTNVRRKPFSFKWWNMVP

## COC1=CC(=O)c2nc(C#N)ccc2C1=O
  IC50: inactive
